≈ marks a conversion by molar mass, not a printed value.
Experiments:
Format in all cases: functional
[1] = system: Escherichia coli; assay: In vitro antibacterial activity against clinical isolates of Escherichia coli 15 (gram negative) by agar dilution assay.
How it was run: (§1)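 Agar dilution on Isosensitest agar; compound incorporated by twofold serial dilution. Overnight broth cultures delivered by multipoint inoculator at 10⁵ CFU per point. Plates read after 18 h at 37 °C. MIC taken as the lowest concentration giving complete growth inhibition.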

[2] = system: Klebsiella pneumoniae; assay: In vitro antibacterial activity against clinical isolates of Klebsiella pneumoniae-4 (gram negative) by agar dilution assay.; how it was run: as §1
[3] = system: Staphylococcus aureus; assay: In vitro antibacterial activity against clinical isolates of Staphylococcus aureus 18773 (gram-positive) by agar dilution assay.; how it was run: as §1
[4] = system: Enterobacter cloacae; assay: In vitro antibacterial activity against clinical isolates of Enterobacter cloacae 041 (gram negative) by agar dilution assay.; how it was run: as §1
[5] = system: Morganella morganii; assay: In vitro antibacterial activity against clinical isolates of Proteus morganii 27 (gram negative) by agar dilution assay.; how it was run: as §1
[6] = system: Pseudomonas aeruginosa; assay: In vitro antibacterial activity against clinical isolates of Pseudomonas aeruginosa 2437 (gram negative) by agar dilution assay.; how it was run: as §1

| Structure (SMILES) | MIC [1] [µg/mL] | MIC [2] [µg/mL] | MIC [3] [µg/mL] | MIC [4] [µg/mL] | MIC [5] [µg/mL] | MIC [6] [µg/mL] |
| --- | --- | --- | --- | --- | --- | --- |
| O=C(O)c1cn2c3c(cc(F)c(N4CCCC4)c3c1=O)SCC2 | > 100 | > 100 | > 100 |  |  |  |
| O=C(O)c1cn2c3c(cccc3c1=O)SCC2 | 6.25 (≈ 25.3 µM) | 25 (≈ 101 µM) | 25 (≈ 101 µM) | 25 (≈ 101 µM) | 12.5 (≈ 50.6 µM) | 50 (≈ 202 µM) |
| O=C(O)c1cn2c3c(c(Cl)c(N4CCNCC4)cc3c1=O)SCC2 | > 50 | > 50 | > 50 | > 50 | > 50 | > 50 |
| O=C(O)c1cn2c3c(cc(N4CCN(CCO)CC4)cc3c1=O)SCC2 | 100 (≈ 266 µM) |  | 100 (≈ 266 µM) |  | > 50 | > 100 |
| O=C(O)c1cn2c3c(cc(N4CCCC4)cc3c1=O)SCC2 | 50 (≈ 158 µM) |  | 50 (≈ 158 µM) |  |  | 100 (≈ 316 µM) |
| O=C(O)c1cn2c3c(cccc3c1=O)S(=O)(=O)CC2 | 100 (≈ 358 µM) | > 100 | > 100 | > 100 | > 100 | 100 (≈ 358 µM) |
| O=C(O)c1cn2c3c(cc(F)c(N4CCNCC4)c3c1=O)SCC2 | > 100 | > 100 | > 100 | > 100 | > 100 | > 100 |
| O=C(O)c1cn2c3c(cc(F)c(Cl)c3c1=O)SCC2 | > 50 | > 50 | > 50 | > 50 | > 50 | > 50 |
| O=C(O)c1cn2c3c(cc(N4CCCC4)c(Cl)c3c1=O)SCC2 | > 100 | > 100 | 100 (≈ 285 µM) |  | > 100 | > 100 |
| CCOC(=O)N1CCN(c2c(F)cc3c(=O)c(C(=O)O)cn4c3c2SCC4)CC1 | 6.25 (≈ 14.8 µM) | 6.25 (≈ 14.8 µM) | 0.39 (≈ 0.925 µM) | 6.25 (≈ 14.8 µM) | > 50 | > 50 |
| O=C(O)c1cn2c3c(c(Cl)c(N4CCOCC4)cc3c1=O)SCC2 | 6.25 (≈ 17 µM) | > 50 | > 50 | > 50 | > 50 | 6.25 (≈ 17 µM) |
| CCn1cc(C(=O)O)c(=O)c2cc(F)c(N3CCNCC3)cc21 [NORFLOXACIN] | 0.19 (≈ 0.595 µM) | 0.19 (≈ 0.595 µM) | 0.19 (≈ 0.595 µM) | 0.39 (≈ 1.22 µM) | 0.78 (≈ 2.44 µM) | 1.56 (≈ 4.89 µM) |
| O=C(O)c1cn2c3c(c(Cl)c(F)cc3c1=O)S(=O)(=O)CC2 | > 50 |  |  |  |  |  |
| O=C(O)c1cn2c3c(c(N4CCCC4)c(F)cc3c1=O)[S+]([O-])CC2 (stereo not drawn) | 12.5 (≈ 35.7 µM) | 25 (≈ 71.4 µM) | 12.5 (≈ 35.7 µM) | 50 (≈ 143 µM) | > 50 | > 50 |
| O=C(O)c1cn2c3c(cc(Cl)cc3c1=O)SCC2 | 3.12 (≈ 11.1 µM) | 6.25 (≈ 22.2 µM) | 25 (≈ 88.7 µM) | 12.5 (≈ 44.4 µM) | 6.25 (≈ 22.2 µM) | > 100 |
| CN1CCN(c2cc3c(=O)c(C(=O)O)cn4c3c(c2Cl)SCC4)CC1 | > 50 | > 50 | > 50 | > 50 | > 50 | 6.25 (≈ 16.5 µM) |
| CC1CN(c2c(F)cc3c(=O)c(C(=O)O)cn4c3c2SCC4)CC(C)N1 (stereo not drawn) | 6.25 (≈ 16.6 µM) | 6.25 (≈ 16.6 µM) | 3.12 (≈ 8.27 µM) | 3.12 (≈ 8.27 µM) | 25 (≈ 66.2 µM) | 100 (≈ 265 µM) |
| CN1CCN(c2cc3c4c(c2)c(=O)c(C(=O)O)cn4CCS3)CC1 | 100 (≈ 289 µM) |  | 100 (≈ 289 µM) |  | 100 (≈ 289 µM) | > 100 |

| Structure (SMILES) | MIC [1] [µg/mL] | MIC [2] [µg/mL] | MIC [3] [µg/mL] | MIC [4] [µg/mL] | MIC [5] [µg/mL] | MIC [6] [µg/mL] |
| --- | --- | --- | --- | --- | --- | --- |
| O=C(O)c1cn2c3c(c(N4CCCC4)c(F)cc3c1=O)S(=O)(=O)CC2 | 3.12 (≈ 8.52 µM) | 25 (≈ 68.2 µM) | 3.12 (≈ 8.52 µM) | 25 (≈ 68.2 µM) | > 50 | > 50 |
| CC1COc2c(N3CCN(C)CC3)c(F)cc3c(=O)c(C(=O)O)cn1c23 (stereo not drawn) [OFLOXACIN] | 0.19 (≈ 0.526 µM) | 0.39 (≈ 1.08 µM) | 0.19 (≈ 0.526 µM) | 0.19 (≈ 0.526 µM) | 0.78 (≈ 2.16 µM) | 1.56 (≈ 4.32 µM) |
| O=C(O)c1cn2c3c(cc(N4CCN(Cc5ccccc5)CC4)cc3c1=O)SCC2 | 50 (≈ 119 µM) |  | 50 (≈ 119 µM) |  | > 50 | > 50 |
| O=C(O)c1cn2c3c(c(N4CCNCC4)c(F)cc3c1=O)SCC2 | 0.39 (≈ 1.12 µM) | < 0.39 | 0.78 (≈ 2.23 µM) | < 0.39 | 1.56 (≈ 4.46 µM) | 12.5 (≈ 35.8 µM) |
| O=C(O)c1cn2c3c(cc(N4CCOCC4)cc3c1=O)SCC2 | > 50 | > 50 | > 50 | > 50 | > 50 | 6.25 (≈ 18.8 µM) |
| O=C(O)c1cn2c3c(c(N4CCN(C(=O)C(F)(F)F)CC4)c(F)cc3c1=O)SCC2 | < 0.39 | < 0.39 | 1.56 (≈ 3.5 µM) | < 0.39 | 1.56 (≈ 3.5 µM) | 12.5 (≈ 28.1 µM) |
| O=C(O)c1cn2c3c(c(N4CCCC4)c(F)cc3c1=O)SCC2 | 1.56 (≈ 4.67 µM) | 1.56 (≈ 4.67 µM) | < 0.39 | 1.56 (≈ 4.67 µM) | 3.12 (≈ 9.33 µM) | 3.12 (≈ 9.33 µM) |
| O=C(O)c1cn2c3c(ccc(C(F)(F)F)c3c1=O)SCC2 | > 50 | > 50 | > 50 | > 50 | > 50 | 100 (≈ 317 µM) |
| O=C(O)c1cn2c3c(cc(N4CCNCC4)cc3c1=O)SCC2 | > 50 | 50 (≈ 151 µM) | > 50 | 50 (≈ 151 µM) | 50 (≈ 151 µM) | 50 (≈ 151 µM) |
| O=C(O)c1cn2c3c(c(Cl)c(F)cc3c1=O)[S+]([O-])CC2 (stereo not drawn) | > 100 | > 100 | > 100 | > 100 | > 100 | > 100 |
| O=C(O)c1cn2c3c(c(N4CCN(CC(F)(F)F)CC4)c(F)cc3c1=O)SCC2 | > 50 | > 50 | 0.39 (≈ 0.904 µM) | > 50 | > 50 | > 50 |
| O=C(O)c1cn2c3c(c(Cl)c(N4CCCC4)cc3c1=O)SCC2 | > 50 | > 50 | > 50 | > 50 | > 50 | > 50 |
| CCn1cc(C(=O)O)c(=O)c2cnc(N3CCNCC3)nc21 [PIPEMIDIC ACID] | 0.39 (≈ 1.29 µM) | 0.78 (≈ 2.57 µM) | 3.12 (≈ 10.3 µM) | 0.78 (≈ 2.57 µM) | 3.12 (≈ 10.3 µM) | > 25 |
| O=C(O)c1cn2c3c(cc(F)cc3c1=O)S(=O)(=O)CC2 | 100 (≈ 336 µM) |  | > 50 |  |  | > 50 |
| O=C(O)c1cn2c3c(cc(F)cc3c1=O)SCC2 | 0.78 (≈ 2.94 µM) | 3.12 (≈ 11.8 µM) | 6.25 (≈ 23.6 µM) | 6.25 (≈ 23.6 µM) | 3.12 (≈ 11.8 µM) | 50 (≈ 188 µM) |
| O=C(O)c1cn2c3c(c(N4CCSCC4)c(F)cc3c1=O)SCC2 | 3.12 (≈ 8.51 µM) | 1.56 (≈ 4.26 µM) | 0.78 (≈ 2.13 µM) | 1.56 (≈ 4.26 µM) | 6.25 (≈ 17.1 µM) | > 50 |
| O=C(O)c1cn2c3c(c(Cl)c(F)cc3c1=O)SCC2 | 0.39 (≈ 1.3 µM) | 0.78 (≈ 2.6 µM) | 0.39 (≈ 1.3 µM) | 0.39 (≈ 1.3 µM) | 6.25 (≈ 20.9 µM) | > 25 |
| O=C(O)c1cn2c3c(cc(N4CCN(C(=O)C(F)(F)F)CC4)cc3c1=O)SCC2 | > 50 |  | 50 (≈ 117 µM) |  | > 50 | 100 (≈ 234 µM) |

Source: ChEMBL document CHEMBL1123921, “Quinolonecarboxylic acids. 2. Synthesis and antibacterial evaluation of 7-oxo-2,3-dihydro-7H-pyrido[1,2,3-de][1,4]benzothiazine-6-carboxylic acids” (J Med Chem, 1987)
